Laboratory results from ChEMBL document CHEMBL3525972, “Characterization of aldehyde oxidase enzyme activity in cryopreserved human hepatocytes” (Drug Metab Dispos, 2012).

Assays:
Aldehyde oxidase [1] = biological target: T1, Aldehyde oxidase (Homo sapiens, UniProt Q06278); assay: Retention time in cryopreserved human hepatocytes assessed as aldehyde oxidase-mediated metabolite formation treated with 10 uM of carbazeran by LC-MS extracted ion chromatogram analysis; type: ADME, cell-based, Hepatocyte
T1 sequence (Q06278 whole entry): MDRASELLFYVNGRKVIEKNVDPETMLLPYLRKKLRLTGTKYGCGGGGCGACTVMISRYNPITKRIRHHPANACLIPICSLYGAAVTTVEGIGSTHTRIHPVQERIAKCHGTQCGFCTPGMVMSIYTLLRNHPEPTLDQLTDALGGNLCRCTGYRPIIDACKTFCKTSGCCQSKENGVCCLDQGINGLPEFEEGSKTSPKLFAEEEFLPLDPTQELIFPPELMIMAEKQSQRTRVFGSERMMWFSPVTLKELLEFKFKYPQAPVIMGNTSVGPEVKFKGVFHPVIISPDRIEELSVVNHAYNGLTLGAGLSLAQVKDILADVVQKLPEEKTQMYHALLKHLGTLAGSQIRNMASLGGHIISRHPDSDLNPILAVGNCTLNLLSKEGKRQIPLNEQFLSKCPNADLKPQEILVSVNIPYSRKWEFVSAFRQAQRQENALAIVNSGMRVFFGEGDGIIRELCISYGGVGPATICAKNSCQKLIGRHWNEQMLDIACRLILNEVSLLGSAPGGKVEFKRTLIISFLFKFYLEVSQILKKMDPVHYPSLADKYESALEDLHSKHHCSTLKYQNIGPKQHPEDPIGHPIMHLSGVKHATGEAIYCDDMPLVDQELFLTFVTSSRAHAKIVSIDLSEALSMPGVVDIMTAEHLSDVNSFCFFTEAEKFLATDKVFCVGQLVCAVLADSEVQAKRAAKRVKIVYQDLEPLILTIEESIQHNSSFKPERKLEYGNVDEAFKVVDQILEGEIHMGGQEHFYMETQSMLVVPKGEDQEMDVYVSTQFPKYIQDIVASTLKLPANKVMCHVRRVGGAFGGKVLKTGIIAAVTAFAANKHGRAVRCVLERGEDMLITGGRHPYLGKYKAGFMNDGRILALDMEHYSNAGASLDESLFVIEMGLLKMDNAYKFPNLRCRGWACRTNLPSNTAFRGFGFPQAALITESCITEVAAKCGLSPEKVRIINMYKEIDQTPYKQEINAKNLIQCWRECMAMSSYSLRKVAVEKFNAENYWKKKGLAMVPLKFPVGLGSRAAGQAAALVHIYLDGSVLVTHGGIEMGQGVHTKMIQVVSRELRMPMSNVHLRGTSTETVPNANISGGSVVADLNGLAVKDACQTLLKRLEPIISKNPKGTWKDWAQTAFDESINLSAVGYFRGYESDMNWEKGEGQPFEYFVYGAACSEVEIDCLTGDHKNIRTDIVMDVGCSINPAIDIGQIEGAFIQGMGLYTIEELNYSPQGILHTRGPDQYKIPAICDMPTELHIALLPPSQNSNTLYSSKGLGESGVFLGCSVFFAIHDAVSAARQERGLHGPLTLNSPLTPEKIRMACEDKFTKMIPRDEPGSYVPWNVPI
Procedure, shortened: (§1)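 Cryopreserved human hepatocytes (lot OOO) were thawed for ~2 min at 37°C, diluted 1/50 in warm recovery medium or WME, spun at 100 x g for 6 min, and resuspended in WME at a final 2.0 x 10^6 cells/mL. They were incubated with 10 µM substrate for 120 min at 37°C. Reactions were stopped with two volumes of cold acetonitrile, then spun, dried under N2 and reconstituted. Read-out was positive-ESI Orbitrap LC-MS extracted ion chromatograms.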

Aldehyde oxidase [2] = biological target: T1, Aldehyde oxidase; assay: Retention time in cryopreserved human hepatocytes assessed as aldehyde oxidase-mediated metabolite formation treated with 10 uM of O6-benzylguanine by LC-MS extracted ion chromatogram analysis; type: ADME, cell-based, Hepatocyte; procedure, shortened: as §1
Aldehyde oxidase [3] = biological target: T1, Aldehyde oxidase; assay: Drug level in cryopreserved human hepatocytes assessed as aldehyde oxidase-mediated metabolite formation treated with 10 uM of BIBU1476 by LC-MS extracted ion chromatogram analysis; type: ADME, cell-based, Hepatocyte
Aldehyde oxidase [4] = biological target: T1, Aldehyde oxidase; assay: Drug level in cryopreserved human hepatocytes assessed as aldehyde oxidase-mediated metabolite formation treated with 10 uM of BIBX1382 by LC-MS extracted ion chromatogram analysis; type: ADME, cell-based, Hepatocyte; procedure, shortened: as §1
Aldehyde oxidase [5] = biological target: T1, Aldehyde oxidase; assay: Drug metabolism in cryopreserved human hepatocytes assessed as aldehyde oxidase-mediated 8-(3-chloro-4-fluorophenylamino)-2-imino-6-oxo-2,3,5,6-tetrahydropyrimido[5,4-d]pyrimidin-3-ium formation at 10 uM by LC-MS extracted ion chromatogram analysis; type: ADME, cell-based, Hepatocyte; procedure, shortened: as §1
Aldehyde oxidase [6] = biological target: T1, Aldehyde oxidase; assay: Drug metabolism in cryopreserved human hepatocytes assessed as aldehyde oxidase-mediated parent compound retention time at 10 uM by LC-MS extracted ion chromatogram analysis; type: ADME, cell-based, Hepatocyte
Procedure, shortened: as §1, with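 “cells/mL.” for “cells/mL. They were incubated with 10 µM substrate for 120 min at 37°C.”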

Aldehyde oxidase [7] = biological target: T1, Aldehyde oxidase; assay: Drug metabolism in cryopreserved human hepatocytes assessed as aldehyde oxidase-mediated N-(but-1-en-2-yl)-8-(3-chloro-4-fluorophenylamino)-6-oxo-6,7-dihydropyrimido[5,4-d]pyrimidin-2-aminium formation at 10 uM by LC-MS extracted ion chromatogram analysis; type: ADME, cell-based, Hepatocyte; procedure, shortened: as §1
Aldehyde oxidase [8] = biological target: T1, Aldehyde oxidase; assay: Drug metabolism in cryopreserved human hepatocytes assessed as aldehyde oxidase-mediated 3-(8-(3-chloro-4-fluorophenylamino)-6-oxo-6,7-dihydropyrimido[5,4-d]pyrimidin-2-ylamino)pent-4-en-1-ylium formation at 10 uM by LC-MS extracted ion chromatogram analysis; type: ADME, cell-based, Hepatocyte; procedure, shortened: as §1
Aldehyde oxidase [9] = biological target: T1, Aldehyde oxidase; assay: Retention time in cryopreserved human hepatocytes assessed as aldehyde oxidase-mediated metabolite formation treated with 10 uM of zaleplon by LC-MS extracted ion chromatogram analysis; type: ADME, cell-based, Hepatocyte
Procedure, shortened: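 Cryopreserved human hepatocytes (Lot OOO), thawed at 37°C, spun at 100 x g, resuspended in Williams' Medium E, then incubated at 2.0 x 10^6 cells/mL with 10 µM substrate for 120 min at 37°C. Quenched with two volumes of cold acetonitrile, centrifuged, supernatant dried under N2 and reconstituted in 85:15 water/acetonitrile (0.1% formic acid). Analysed by high-resolution ESI-positive Orbitrap LC-MS using extracted ion chromatograms.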

Aldehyde oxidase [10] = biological target: T1, Aldehyde oxidase; assay: Retention time in cryopreserved human hepatocytes assessed as aldehyde oxidase-mediated metabolite formation treated with 10 uM of XK-469 by LC-MS extracted ion chromatogram analysis; type: ADME, cell-based, Hepatocyte; procedure, shortened: as §1
clinical = conditions: human, in vivo
Aldehyde oxidase [11] = biological target: T1, Aldehyde oxidase; assay: Drug metabolism in cryopreserved human hepatocytes assessed as aldehyde oxidase-mediated metabolite formation at 10 uM by LC-MS extracted ion chromatogram analysis in presence of hydralazine
[12] = Oral bioavailability in human; type: ADME, organism-based; conditions: in vivo
Aldehyde oxidase [13] = biological target: T1, Aldehyde oxidase; assay: Drug metabolism in cryopreserved human hepatocytes assessed as aldehyde oxidase-mediated N-(but-1-en-2-yl)-8-(3-chloro-4-fluorophenylamino)pyrimido[5,4-d]pyrimidin-2-aminium formation at 10 uM by LC-MS extracted ion chromatogram analysis; type: ADME, cell-based, Hepatocyte; procedure, shortened: as §1
Aldehyde oxidase [14] = biological target: T1, Aldehyde oxidase; assay: Drug metabolism in cryopreserved human hepatocytes assessed as aldehyde oxidase-mediated 8-(3-chloro-4-fluorophenylamino)-2-imino-2,3-dihydropyrimido[5,4-d]pyrimidin-3-ium formation at 10 uM by LC-MS extracted ion chromatogram analysis; type: ADME, cell-based, Hepatocyte; procedure, shortened: as §1
Aldehyde oxidase [15] = biological target: T1, Aldehyde oxidase; assay: Drug metabolism in cryopreserved human hepatocytes assessed as aldehyde oxidase-mediated 3-(8-(3-chloro-4-fluorophenylamino)pyrimido[5,4-d]pyrimidin-2-ylamino)pent-4-en-1-ylium formation at 10 uM by LC-MS extracted ion chromatogram analysis; type: ADME, cell-based, Hepatocyte; procedure, shortened: as §1

Q: Which Retention_time (Aldehyde oxidase [1]) does the source give for `CCNC(=O)OC1CCN(c2n[nH]c(=O)c3cc(OC)c(OC)cc23)CC1` here?
A: Its Retention_time is 13.9 min.

Q: With `Nc1nc(OCc2ccccc2)c2[nH]c(O)nc2n1` as the compound, how does the Retention_time (Aldehyde oxidase [2]) read?
A: Its Retention_time is 12.5 min.

Q: With `N=c1nc2c(Nc3ccc(F)c(Cl)c3)nc(=O)[nH]c2c[nH]1` as the compound, how does the Drug metabolism (Aldehyde oxidase [3]) read?
A: The Drug metabolism was “metabolite_detected”.

Q: Which Drug metabolism (Aldehyde oxidase [3]) does the source give for `C=C(CC)Nc1ncc2nc(=O)[nH]c(Nc3ccc(F)c(Cl)c3)c2n1` here?
A: Its Drug metabolism is “metabolite_detected”.

Q: Which Drug metabolism (Aldehyde oxidase [4]) does the source give for `Nc1ncc2ncnc(Nc3ccc(F)c(Cl)c3)c2n1` here?
A: The Drug metabolism was “metabolite_detected”.

Q: With `CN1CCC(Nc2ncc3nc(=O)[nH]c(Nc4ccc(F)c(Cl)c4)c3n2)CC1` as the compound, how does the Drug metabolism (Aldehyde oxidase [5]) read?
A: The Drug metabolism was “metabolite_detected”.

Q: And the Retention time (Aldehyde oxidase [6])?
A: The Retention time was 10.7 min.

Q: And the Drug metabolism (Aldehyde oxidase [7])?
A: Its Drug metabolism is “metabolite_detected”.

Q: And the Drug metabolism (Aldehyde oxidase [8])?
A: Its Drug metabolism is “metabolite_detected”.

Q: Which Drug metabolism (Aldehyde oxidase [4]) does the source give for `C=C(CC)Nc1ncc2ncnc(Nc3ccc(F)c(Cl)c3)c2n1` here?
A: The Drug metabolism was “metabolite_detected”.

Q: Which Retention_time (Aldehyde oxidase [9]) does the source give for `CCN(C(C)=O)c1cccc(-c2cc(=O)[nH]c3c(C#N)cnn23)c1` here?
A: The Retention_time was 12.7 min.

Q: With `C[C@@H](Oc1ccc(OC2N=c3cc(Cl)ccc3=NC2=O)cc1)C(=O)O` (some centres undefined) as the compound, how does the Retention_time (Aldehyde oxidase [10]) read?
A: Its Retention_time is 15.7 min.

Q: For `C=CC(CC)Nc1ncc2nc(=O)[nH]c(Nc3ccc(F)c(Cl)c3)c2n1` (centres undefined), which Drug metabolism (Aldehyde oxidase [3]) is on record?
A: Its Drug metabolism is “metabolite_detected”.

Q: Which Drug metabolism (Aldehyde oxidase [4]) does the source give for `C=CC(CC)Nc1ncc2ncnc(Nc3ccc(F)c(Cl)c3)c2n1` (centres undefined) here?
A: Its Drug metabolism is “metabolite_detected”.

Q: With `Nc1nc(OCc2ccccc2)c2[nH]cnc2n1` [6-O-BENZYLGUANINE] as the compound, how does the Retention_time (Aldehyde oxidase [6]) read?
A: The Retention_time was 10.5 min.

Q: What about the clearance (clinical) of the same compound?
A: Its clearance is 15.6 mL/min/kg.

Q: What about the Drug metabolism (Aldehyde oxidase [11]) of the same compound?
A: The Drug metabolism was “metabolite_not_detected”.

Q: With `CCNC(=O)OC1CCN(c2nncc3cc(OC)c(OC)cc23)CC1` [CARBAZERAN] as the compound, how does the bioavailability [12] read?
A: Its bioavailability is under 5%.

Q: For `CN1CCC(Nc2ncc3ncnc(Nc4ccc(F)c(Cl)c4)c3n2)CC1` [FALNIDAMOL], which Retention time (Aldehyde oxidase [6]) is on record?
A: The Retention time was 12.5 min.

Q: What about the Drug metabolism (Aldehyde oxidase [13]) of the same compound?
A: Its Drug metabolism is “metabolite_detected”.

Q: What about the clearance (clinical) of the same compound?
A: The clearance was 25 mL/min/kg.

Q: What about the Drug metabolism (Aldehyde oxidase [14]) of the same compound?
A: Its Drug metabolism is “metabolite_detected”.

Q: What about the Drug metabolism (Aldehyde oxidase [11]) of the same compound?
A: The Drug metabolism was “metabolite_not_detected”.

Q: And the bioavailability [12]?
A: The bioavailability was 2%.

Q: And the Drug metabolism (Aldehyde oxidase [15])?
A: Its Drug metabolism is “metabolite_detected”.

Q: What does the source list for `C[C@@H](Oc1ccc(Oc2cnc3ccc(Cl)cc3n2)cc1)C(=O)O` [R(+)XK469]?
A: Retention_time (Aldehyde oxidase [6]): 17.4 min; clearance (clinical): < 1 mL/min/kg

Q: Which results are given for `CCN(C(C)=O)c1cccc(-c2ccnc3c(C#N)cnn23)c1` [ZALEPLON]?
A: Retention_time (Aldehyde oxidase [6]): 14.5 min; clearance (clinical): 15.7 mL/min/kg
